Source: PubChem
Apaf-1 inh: inhibitors of human Apaf-1 apoptosome, primary screen, biochemical, DEVD-Rh110 fluorescence, uHTS | AID 489030, 2010 | 330,000 tested, 0.71% active | inhibition, % at 20 µM | reconstituted apoptosome caspase-3 activity | Apoptotic protease-activating factor 1 (Homo sapiens), O14727; active = inhibition of at least 40% at 20 µM
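Material: reconstituted apoptosome with Apaf-1, cytochrome c, caspase-9, procaspase-3, dATP / Buffer or medium: pH 7.5 Hepes buffer with CHAPS, BSA, DTT / Also added: cytochrome c with DEVD-Rh110 / Schedule: compound with Apaf-1, dATP, procaspase-3 30 min, then 50 min reaction, room temperature / Technique: rhodamine 110 fluorescence at Ex 480/Em 540 nm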
proCasp3 act: activators of human procaspase-3 D3A mutant, primary screen, biochemical, absorbance, PC-3 D3A mutant, single concentration; recombinant procaspase-3 D3A, Ac-DEVD-pNA absorbance 405 nm; 330,000 tested, 0.11% active; activation, % at 8.5 µM; AID 463141, 2010; Caspase-3 (Homo sapiens), P42574;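 active = activation above the mean of all tested compounds plus 3 SD, cut at about 21% in these data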
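Assay system: Procaspase-3 D3A mutant, all three cleavage aspartates alanine. Buffer or medium: Zinc-free HEPES saline buffer with Triton X-100. Times: 1 h compound preincubation, 2 h substrate hydrolysis at 25 °C. Measured by: 405 nm absorbance of p-nitroaniline, reads at 0 and 120 min. Read-out basis: percent activation relative to control range. Replicates: singlicate.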
proCasp7 act: procaspase-7 activators, primary screen, counter-screen for procaspase-3 activator project, biochemical, absorbance, HTS, human | Caspase-7 (Homo sapiens), P55210 | 330,000 tested, 0.093% active | recombinant procaspase-7, Ac-DEVD-pNA absorbance 405 nm; D23A/D198A/D206A triple mutant, cannot self-cleave; scale: DMSO 0, 5 µM enzyme 100 | activation, % at 8.5 µM;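 active = percent activation above the screen-wide mean plus 3 SD, cut at about 25% in these data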
Target sequence (P55210 whole entry D23A/D198A/D206A): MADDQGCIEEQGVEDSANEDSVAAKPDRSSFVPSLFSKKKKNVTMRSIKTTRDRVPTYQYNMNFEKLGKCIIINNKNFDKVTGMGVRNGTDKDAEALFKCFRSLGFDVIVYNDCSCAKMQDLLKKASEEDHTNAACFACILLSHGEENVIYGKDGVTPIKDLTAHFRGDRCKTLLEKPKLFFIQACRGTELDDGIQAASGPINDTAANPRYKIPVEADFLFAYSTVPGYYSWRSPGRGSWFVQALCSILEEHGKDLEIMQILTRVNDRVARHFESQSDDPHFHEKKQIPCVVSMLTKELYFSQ
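Replicates: singlicate. Assay system: Procaspase-7 triple mutant (PC-7 D3A). Signal: 405 nm absorbance of p-nitroaniline. Times: 1 h preincubation, 2 h reaction. Buffer or medium: Zinc-free HEPES pH 7.4 with 300 mM NaCl, 0.01% Triton X-100. Also added: DEVD-pNA substrate. Benchmarks: DMSO wells as 0%, DMSO with 5 µM added PC-7 as 100%.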
ZTA DNA inh: counter-screen for EBNA-1 inhibitors: inhibitors of Epstein-Barr virus ZTA; inhibition, % at 11 µM; P03206; ZTA-DNA binding, fluorescence polarization; AID 2234; 320,000 tested, 0.15% active; in the data active = inhibition above about 33%
GSTO1 inh: inhibitors of recombinant GSTO1, primary screen, counter-screen for RBBP9 inhibitor project, biochemical, fluorescence polarization; Glutathione S-transferase omega-1 (Homo sapiens), P78417; activity-based probe fluorescence polarization; inhibition, % at 5.96 µM; 300,000 tested, 1.1% active; AID 1974, 2009;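 active = inhibition above the campaign mean inhibition plus 3 SD, cut at about 35% in these data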
Target sequence (P78417 whole entry, looked up): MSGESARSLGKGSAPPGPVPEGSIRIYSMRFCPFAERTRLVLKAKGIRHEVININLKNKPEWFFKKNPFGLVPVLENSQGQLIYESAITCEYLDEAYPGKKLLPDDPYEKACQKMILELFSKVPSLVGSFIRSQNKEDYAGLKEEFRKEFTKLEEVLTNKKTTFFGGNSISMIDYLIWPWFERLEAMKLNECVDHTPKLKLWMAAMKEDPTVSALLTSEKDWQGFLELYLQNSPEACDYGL
EBNA-1 inhibitor: EBNA-1 DNA-binding inhibitors, primary screen, biochemical, fluorescence polarization | inhibition, % at 14.8 µM | 300,000 tested, 0.34% active; in the data active = inhibition above about 28%
Large screens that a line does not name were inactive. This is a sample that favours compounds with a hit; in the whole collection about 1.8% have one here.

COc1ccc(NC(=O)Cc2nnc(SCC(=O)NC3CCCCC3C)n2C)cc1 (configuration not stated)	none
CN(C(=S)Nc1ccccc1)c1ccccc1	none
C#CCOCCOCCOCCNc1nc(N2CCN(C(=O)CCCCCCCCCCNC(=O)[C@H](CCCN=C(N)N)n3cc(C[C@@H](C)CC)nn3)CC2)nc(N2CCN(C(=O)CCCCCCCCCCNC(=O)[C@@H]([C@H](C)CC)n3cc(CCCCCN)nn3)CC2)n1	Apaf-1 inh 80, ZTA DNA inh 161
CC(NC(=O)CCl)c1ccc(Cl)c(Cl)c1 (configuration not stated)	GSTO1 inh 96
CCOC(=O)c1c(NC(=O)CN2CCN(c3ccc(Cl)cc3)CC2)sc(C)c1C	none
COc1ccc(NS(=O)(=O)c2ccc(N3CCCCC3)c(N)c2)cc1	none (no result: GSTO1 inh, EBNA-1 inhibitor)
Oc1ccc(N=Cc2ccc(O)c(O)c2)cc1	Apaf-1 inh 75, GSTO1 inh 88
COc1ccc(CNc2oc(COc3ccccc3Cl)nc2C#N)cc1	GSTO1 inh 35.3
CC1(C)Cc2c(sc3nc(SCC(=O)O)[nH]c(=O)c23)CO1	GSTO1 inh 36.5
COc1cccc(NC(=S)Nc2cccc3ccccc23)c1	Apaf-1 inh 94
COc1ccc(Cl)cc1NC(=O)CN(C)C(=O)CCNC(=O)c1ccccc1OC	none (no result: GSTO1 inh, EBNA-1 inhibitor)
O=S(=O)(Nc1ccccc1OC(F)F)c1ccc(S(=O)(=O)N2CCCC2)cc1	none (no result: GSTO1 inh, EBNA-1 inhibitor)
Cc1c(C(=O)OCC(=O)Nc2ccc(S(N)(=O)=O)cc2)oc2c1ccc1ccccc12	ZTA DNA inh 33, EBNA-1 inhibitor 72
COC1=CC(=O)c2ccccc2C1=O	Apaf-1 inh 79 (no result: ZTA DNA inh, GSTO1 inh, EBNA-1 inhibitor)
CCN(c1ccccc1)S(=O)(=O)c1cccc(C(=O)NCCOc2ccccc2OC)c1	none (no result: proCasp3 act, proCasp7 act, ZTA DNA inh, GSTO1 inh, EBNA-1 inhibitor)
CCc1cccc(NC(=S)Nc2cccc3ccccc23)c1	Apaf-1 inh 79
CSc1ncc(C(=O)Nc2cc(C)ccc2C)c(C)n1	none (no result: proCasp3 act, proCasp7 act, ZTA DNA inh, GSTO1 inh, EBNA-1 inhibitor)
Cc1cc(C)nc(SCNC(=O)c2ccc(F)cc2)n1	GSTO1 inh 36.5
O=[N+]([O-])c1cc([N+](=O)[O-])c(Oc2ccc(Br)cc2Br)cc1NN1CCCCC1	none
COc1ccc(CN2C(=O)c3cccnc3C2=O)cc1S(=O)(=O)N(C)c1cccc(C)c1	none
COC(=O)CCC(=O)OC1(C)C(=O)C2=CN(CCc3ccccn3)C(c3ccc(OC)cc3)=CC2=C(Br)C1=O (configuration not stated)	Apaf-1 inh 73, GSTO1 inh 66
Cc1ccc(Cl)c(NC(=O)COC(=O)c2cc[n+]([O-])cc2)c1Cl	none (no result: ZTA DNA inh, GSTO1 inh, EBNA-1 inhibitor)
Cc1ccc2nc(CCl)[n+]([O-])c(-c3ccccc3)c2c1	GSTO1 inh 36
CN(C(=O)COC(=O)c1cccc(S(=O)(=O)N2CCOCC2)c1)C1CCS(=O)(=O)C1 (configuration not stated)	none
CCOC(=O)c1sc2cc([N+](=O)[O-])cc(SCC(=O)OC)c2c1N	GSTO1 inh 36
COC(=O)c1ccc(-n2c(C)cc(C(=O)CCl)c2C)cc1	GSTO1 inh 87
O=C(Cn1cnc2cc([N+](=O)[O-])ccc2c1=O)Nc1ccc(N2CCOCC2)cc1	none
Cn1c(=O)c(NC2CCCCC2)c2c3c(cccc31)C(=O)c1ccccc1-2	none (no result: proCasp3 act, proCasp7 act, ZTA DNA inh, GSTO1 inh, EBNA-1 inhibitor)
Cc1ccc(C(=O)NC(=S)NNC(=O)CC#N)cc1	GSTO1 inh 35
COc1ccccc1CN(C)C(=O)c1ccc(S(=O)(=O)NCc2ccco2)cc1	none (no result: GSTO1 inh, EBNA-1 inhibitor)
COc1ccc(OC)c(-c2cc(C(=O)NCc3ccc(Cl)cc3)no2)c1	EBNA-1 inhibitor 30.3
Brc1cccc(/C=N/Nc2nc(N3CCCCC3)nc(N3CCCCC3)n2)c1	none
COc1ccc(NC(=O)CSc2nnc(-c3ccco3)c(-c3ccco3)n2)cc1OC	none
CN1c2ccccc2C(C)(C)[C@]12C=Cc1cc(O)ccc1O2	none
COc1ccc(OC)c(NC(=O)COC(=O)CCNc2ccccc2OC)c1	none (no result: ZTA DNA inh, GSTO1 inh, EBNA-1 inhibitor)
CCc1ccccc1NC(=S)N(CCCN1CCOCC1)Cc1ccccn1	ZTA DNA inh 81.8
